The assay relates to Vaccinia virus. The experiment in a line: Antiviral activity against Vaccinia virus infected in HELF assessed as virus-induced cytopathogenicity at 20 to 100 uM after 4 days by microscopy. Conditions: Orthopoxvirus vaccinia. It counts as functional, organism-based. In a few lines:
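Near-confluent MDCK (influenza) or confluent HEL monolayers were inoculated with 100 CCID50 of virus. After 1-h adsorption, residual virus was removed, and cells were incubated with fivefold serial dilutions of compound. Cytopathicity was scored microscopically once untreated infected controls reached complete CPE. Minimal cytotoxic concentration was read as microscopically visible alteration of cell morphology.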
(In general: Cytopathic effects are the visible damage that an infection or toxin causes in cultured cells.)

Each structure is given as a SMILES string. The source made the active and inactive calls. The rule behind the calls is not given here.

In the case of `C[C@H](NC(=O)[C@]1(Cc2ccccc2)CCN1C(=O)OCC1c2ccccc2-c2ccccc21)C(N)=O`, the result was inactive.

The values above are taken from ChEMBL document CHEMBL1671794, “Synthesis and SAR studies on azetidine-containing dipeptides as HCMV inhibitors” (Bioorg Med Chem, 2011).
